PubChem BioAssay AID821 (SRMLSC, 2007)
Calls of active or inactive are those of the source.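 The calls were made as follows: active = compounds whose fitted half-maximal concentration for reducing fibroblast viability is 100 µM or lower; inactive = the rest.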

system: LL 47 lung fibroblast viability, ATP luminescence; assay: inhibition of LL 47 lung fibroblast growth, concentration-response curve, selectivity screen for endothelial cell growth inhibitor project, cellular system, ATP luminescence readout (AID 821); details: not given;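 as to viability: 100% = median of untreated cell-only wells and 0% = no luminescence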
How it was run: (§1)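 Test system: human lung fibroblasts, LL 47 line / Amount: 1,150 cells/well / Schedule: 72 h compound treatment at 37 °C after overnight attachment / Technique: CellTiter-Glo luminescence readout of viable cells / Measure: percent viability relative to untreated wells, EC50 via 4-parameter fit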

| Compound | EC50 |
| --- | --- |
| O=C(Nc1nnc(-c2ccccc2SCc2ccccc2F)s1)Nc1ccccc1F | 16.2 µM |
| Cc1ccc(-n2c(SCC(=O)Nc3ccc4c(c3)OCO4)nnc2-c2cccs2)cc1 | 17.5 µM |
| CCOC(=O)c1ccccc1Nc1cn(C(C)=O)c2ccccc12 | 14.5 µM |
| CCN1CCN(c2cc(C)c3cc(NC(=O)c4ccc(OC)c(OC)c4)ccc3n2)CC1 | 15.2 µM |
| Cc1nc(NC(=O)CSc2nc3cccnc3n2C2CCCCC2)sc1C | 8.49 µM |
| CCCCn1c(=O)c(C(=O)Nc2cnccn2)c(O)c2ccccc21 | 16.1 µM |
| O=C(Oc1c(CN2CCOCC2)cc(Cl)c2cccnc12)c1ccc(F)cc1 | 5.32 µM |
| O=c1cc(-c2ccccc2)[nH]n1-c1nc2ccccc2[nH]1 | 5.6 µM |
| CCCCN(C)S(=O)(=O)c1ccc(C(=O)Nc2nnc(-c3cccs3)o2)cc1 | 11.5 µM |
| O=C(Oc1ccccc1)c1cccc2cccnc12 | 6.87 µM |
| COc1cc(/C=C/c2ccc3cccc(OC)c3n2)c(OC(C)=O)c([N+](=O)[O-])c1 | 17.2 µM |
| Cc1ccsc1/C=C/c1ccc2cccc(O)c2n1 | 10.9 µM |
| O=C(Cc1sc(-c2ccccc2Cl)nc1-c1ccccc1)Nc1ccc(F)cc1 | 19.4 µM |
| CC(Nc1nc(N2CCCC2)nc2ccccc12)c1ccccc1 (configuration not stated) | 11.7 µM |
| COc1cc2nc(N3CCN(C(=O)c4ccco4)CC3)nc(N)c2cc1OC | 8.04 µM |
| CC1(C)CC(=O)C2=C(C1)Oc1nc3ccccc3cc1C2C(C#N)C#N (configuration not stated) | 14.5 µM |
| CN(CCO)c1cc(Sc2nc3ccccc3s2)c2nonc2c1[N+](=O)[O-] | 18.6 µM |
| Cc1ccc(NC(=O)c2cc(NC(=O)c3ccco3)ccc2N2CCCCC2)cc1 | 18 µM |
| COc1ccc(C(=O)C(CN2CCOCC2)c2ccccc2)cc1 (configuration not stated) | 4.7 µM |
| CCOC(=O)c1c(NC(=O)CCl)sc(C(=O)N(CC)CC)c1C | 6.25 µM |
| CCCCCCOC(=O)C(C#N)c1nc2ccccc2nc1N1CCN(CC)CC1 (configuration not stated) | 17.6 µM |
| COCCCn1[nH]c2c3c(ccc2c1=O)C(=O)c1ccccc1C3=O | 17 µM |

| Compound | EC50 |
| --- | --- |
| COc1cc(N=c2ssnc2Cl)cc(OC)c1OC | 15.2 µM |
| COc1ccc2c(c1)c1nc3ccccc3nc1n2CC(=O)OC(C)C | 15.5 µM |
| O=C1Nc2ccccc2/C1=C/C(=O)c1cccs1 | 6.78 µM |
| CN1CCN(S(=O)(=O)c2ccc(NC(=O)Nc3cccc(Cl)c3)cc2)CC1 | 16.5 µM |
| Oc1ccccc1-c1nnc(SCCN2CCOCC2)n1Cc1ccccc1 | 1.48 µM |
| CCOC(=O)c1cnc(-n2nc(C)cc2C)nc1NC1CCCCC1 | 14.2 µM |
| Cc1nc(S(=O)(=O)N(C)c2ccccc2)c(C#N)c(C)c1Cl | 18.7 µM |
| CCOC(=O)c1sc(SCC(=O)Nc2ccc(N(C)C)cc2)nc1N | 11.8 µM |
| COc1ccc(S(=O)(=O)Nc2ccc(O)c3ccccc23)cc1 | 13.1 µM |
| COc1cccc2sc(Nc3nc(C)c(C(C)=O)s3)nc12 | 5.54 µM |
| N#Cc1c(NCCN)nc(-c2ccco2)c2c1CCCC2 | 11.7 µM |
| CCN(CC)c1ccc2c(c1)oc(=O)c1c(Cl)cc(=O)oc12 | 7.29 µM |
| O=c1[nH]c(Nc2nc3ccccc3o2)nc2c1CCCC2 | 4.52 µM |
| Cn1c(=O)n(C)c2cc(NC(=O)CCl)ccc21 | 10 µM |
| O=C(CCS(=O)(=O)c1ccccc1)Nc1nc2c(s1)CCCC2 | 14.3 µM |
| N=c1c2c(-c3ccccc3)c(-c3ccccc3)n(Cc3ccco3)c2ncn1Cc1ccco1 | 7.06 µM |
| CCC(=O)N1c2ccc(S(=O)(=O)CCC(=O)N3CCn4c3nc3ccccc34)cc2CC1C (configuration not stated) | 9.63 µM |
| Cc1cc(C)c2c(=O)n(CC(=O)NCCCN3CCN(c4ccccc4F)CC3)sc2n1 | 10.2 µM |
| O=c1[nH]c2cc3c(cc2cc1C(c1nnnn1C1CCCCC1)N1CCSCC1)OCCO3 (configuration not stated) | 19.7 µM |
| CCc1[nH]nc2c1C(c1ccc(Br)s1)C(C#N)=C(N)O2 (configuration not stated) | 13.6 µM |
| CC(=O)C(C(C)=O)c1c(Cl)c(O)c(O)c2c(C(=O)c3ccccc3)coc12 | 14.5 µM |
| c1ccc(-c2nc(N3CCCCCC3)c3ccccc3n2)nc1 | 1.73 µM |

| Compound | EC50 |
| --- | --- |
| CC(C)(C)c1nn(-c2ccccc2)c2[nH]c(=O)c(CNCc3ccc4c(c3)OCO4)cc12 | 20.6 µM |
| COc1ccc(C2Oc3ccccc3C3=C2C(c2cccs2)n2ncnc2N3)cc1 (configuration not stated) | 19.2 µM |
| COc1ccc(Nc2nc(N3CCCC3)nc3ccccc23)c(OC)c1 | 14.4 µM |
| Cn1c(=O)n(C)c2cc(C(=O)Nc3ccc4c(c3)OCO4)ccc21 | 12.9 µM |
| O=S(=O)(c1ccc2c(c1)nc(COc1ccc(Cl)cc1)n2CC1CCCO1)N1CCOCC1 (configuration not stated) | 8.4 µM |
| COc1ccc(CN=C(C)c2c(C(F)(F)F)[nH]n(-c3nc4ccccc4s3)c2=O)cc1 | 18 µM |
| CCN(CC)CCn1c2ccccc2c2cnc(N)c(C#N)c21 | 9.65 µM |
| COC(=O)/C=C1\C(=O)N(c2nc3ccccc3s2)C(=S)N1c1ccc(F)cc1 | 17.8 µM |
| O=C(Cn1c(=O)n(CCCC(=O)NC2CCCC2)c(=O)c2ccccc21)NCCC1=CCCCC1 | 19.4 µM |
| CCOC(=O)C1=C(N)n2c(s/c(=C/c3ccco3)c2=O)=C(C(=O)OC)C1c1ccco1 (configuration not stated) | 9.27 µM |
| CC(=O)Nc1ccc(NC2=Nc3ccccc3N3C2=Nc2c(c(C)nn2-c2ccccc2)C3c2ccccc2)cc1 (configuration not stated) | 12.2 µM |
| OCc1ccc(O)c2ncccc12 | 9.4 µM |
| CCOC(=O)c1cnc(-n2nc(C)cc2C)nc1Nc1ccc(N(C)C)cc1 | 14.6 µM |
| CC1=CC(C)(C)Nc2ccc(OC(=O)c3cccnc3)cc21 | 7.47 µM |
| COc1ccccc1-c1nnc2n1N=C(c1ccc(O)c(O)c1)CS2 | 2.68 µM |
| COc1ccc(C(=O)Oc2c(CN3CCOCC3)cc(Cl)c3cccnc23)cc1 | 6.15 µM |
| Cc1ccc(/C=N/Nc2ncc(Cl)cc2Cl)s1 | 15.2 µM |
| O=C1CC(Sc2nnc(-c3ccccc3O)o2)C(=O)N1c1ccccc1 (configuration not stated) | 20.8 µM |
| CCn1c(=O)cc(C(=O)OC)sc1=Nc1ccc(F)c(F)c1 | 17.4 µM |
| COC(=O)CCS(=O)(=O)c1nc(-c2ccccc2)cc(C(F)(F)F)n1 | 14.4 µM |
| Cc1ccc2[nH]c3c(c2c1)CCCC3=O | > 10 µM (inactive) |
| Oc1cccc2ccc(/C=C/c3cccs3)nc12 | 9.71 µM |

| Compound | EC50 |
| --- | --- |
| O=c1ccsn1Cc1ccccc1 | 7.57 µM |
| COc1ccc(CC(=O)Nc2ccc(-c3nc4cc(C)ccc4o3)c(O)c2)cc1OC | 18.6 µM |
| COC(=O)CS(=O)(=O)c1nnc([C@H](Cc2ccccc2)NC(=O)OC(C)(C)C)o1 | 7.97 µM |
| Cn1cc(/C=N/n2cnc3scc(-c4ccccc4)c3c2=O)c2ccccc21 | 12.9 µM |
| Cc1ccccc1NS(=O)(=O)c1ccc(N2CCCC2=O)cc1 | 16.3 µM |
| CC(C)CNC(=O)c1coc(=O)c(Br)c1 | 20.5 µM |
| COC(=O)NC(=C(Cl)Cl)S(=O)(=O)c1ccccc1 | 12.2 µM |
| CCCCOc1ccc(C(=O)C(CN2CCOCC2)c2ccccc2)cc1 (configuration not stated) | 6.5 µM |
| COc1ccc2oc(=O)c(-c3nnc(NCc4ccco4)s3)cc2c1 | 8 µM |
| Cc1oc(-c2ccc(Cl)cc2)nc1CN1CCC(C(=O)N2CCN(Cc3ccccc3)CC2)CC1 | 17.5 µM |
| O=C(Nc1nc(NC(=O)c2ccco2)n(-c2ccccc2)n1)c1ccccc1 | 11.5 µM |
| COc1ccc2nc(Nc3nc(CSc4nnnn4-c4ccccc4)cc(=O)[nH]3)nc(C)c2c1 | 13.8 µM |
| Cn1c2ccccc2c(=O)c2c(=O)n(C3CCCCC3)c(-c3cccs3)nc21 | 14.2 µM |
| CCOC(=O)c1c(CC(C)C)csc1NC=O | 20.4 µM |
| Cc1ccc(-c2csc3ncnc(Sc4nnc(CN5CCCCCC5=O)o4)c23)cc1 | 5.46 µM |
| COc1cc(NC(=O)c2cccs2)c(C(=O)OCC(=O)NCc2ccccc2)cc1OC | 20.6 µM |
| COc1cc(C(C[N+](=O)[O-])c2c(-c3ccccc3)cc3ccccn23)cc(OC)c1OC (configuration not stated) | 18.7 µM |
| CC(=O)SC(C[N+](=O)[O-])c1cn(C(C)=O)c2ccccc12 (configuration not stated) | 11.7 µM |
| Cc1ccc(S(=O)(=O)N2CCCN(S(=O)(=O)c3ccc(C(F)(F)F)cc3)CC2)cc1 | 16.1 µM |
| N=c1n(CCN2CCCCC2)c2ccccc2n1CC(O)c1cccc(Br)c1 (configuration not stated) | 13.3 µM |
| O=C(Nc1nccs1)c1c(O)c2cccc3c2n(c1=O)CCC3 | 15.2 µM |

system: not listed separately; assay: as above; details: LL 47 lung fibroblast viability, ATP luminescence; at 20 µM (top of the series)
How it was run: as §1

| Compound | viability |
| --- | --- |
| CN1CCN(c2ccccc2NC(=O)c2ccc(-c3ccc(Cl)cc3Cl)o2)CC1 | 88.2% (inactive) |
| C=CCn1c(O)c(C2=c3ccccc3=NC2=O)s/c1=N/c1nccs1 | 88% (inactive) |
| CCn1c(=N)n(CC(=O)C23CC4CC(CC(C4)C2)C3)c2ccccc21 | 86% (inactive) |
| CC(C)COc1ccc2[nH]c3c(c2c1)CCCC3=O | 101% (inactive) |
| CCCC(=O)Nc1cccc(-c2nc3cc(C)c(C)cc3o2)c1 | 104% (inactive) |
| CCC(C)NC(=O)c1c(N)n(/N=C/c2ccccn2)c2nc3ccccc3nc12 (configuration not stated) | 116% (inactive) |
| COc1ccc(N/N=C2/CCCCC2=O)cc1 | 123% (inactive) |
| Cn1c(=O)c2c(ncn2CC(=O)Nc2nc(-c3ccccc3Cl)cs2)n(C)c1=O | 110% (inactive) |
| Cc1nc2ccccc2c2oc(C(=O)NCc3ccc4c(c3)OCO4)cc12 | 102% (inactive) |
| CC(=O)c1c(C)[nH]c(C(=O)CSc2nnc(-c3ccccc3)n2Cc2ccc3c(c2)OCO3)c1C | 94.2% (inactive) |
| CC(/C=N/n1cnnc1)=C\c1ccccc1 | 109% (inactive) |
| CCc1ccc(-c2nc(CN3CCC(C(=O)NCc4ccc(F)cc4)CC3)c(C)o2)cc1 | 103% (inactive) |
| Cc1ccc(S(=O)(=O)c2c(C)nn(C(C)(C)C)c2OC(=O)c2ccco2)cc1 | 108% (inactive) |
| CC(=O)n1cc(-c2ccncc2)c2ccccc21 | 98.4% (inactive) |
| CCOc1cc(/C=N\NC(=O)Cn2nc([N+](=O)[O-])cc2C)ccc1OCc1cccc2ccccc12 | 89.7% (inactive) |
| Cc1ccc(N=Nc2c(C)[nH][nH]c2=O)c(C)c1 | 97.6% (inactive) |
| Cc1cc(C(=O)OC(C)C(=O)Nc2cccc(S(=O)(=O)N3CCOCC3)c2)c(C)o1 (configuration not stated) | 105% (inactive) |
| CC1(C)CC(=O)c2cc(C(=O)NCc3ccco3)c(=O)n(-c3ccc(Cl)cc3)c2C1 | 105% (inactive) |
| Cc1ccccc1N1C(=O)CC(Sc2nnc(-c3ccccc3)o2)C1=O (configuration not stated) | 90.5% (inactive) |
| CCCC1(CCC)NC(=O)N(CC(=O)Nc2ccccc2OC)C1=O | 92.2% (inactive) |
